Experimental data taken from ChEMBL document CHEMBL1770123, “SPF32629A and SPF32629B: enantioselective synthesis, determination of absolute configuration, cytotoxicity and antibacterial evaluation” (Eur J Med Chem, 2011).
In brackets after ≈: the same amount, converted by molar mass. Activity calls are given as the source filed them. No cut-off for these calls is given here.

How the values were obtained:
[1] = tested on: Klebsiella pneumoniae; assay: Antimicrobial activity against Klebsiella pneumoniae at 500 ug/disc after 24 hrs by disc diffusion method; assay type: functional; conditions: read-out: DIZ
[2] = tested on: Staphylococcus aureus; assay: Antimicrobial activity against methicillin-resistant Staphylococcus aureus strain 2 TB4G at 1000 ug/disc after 24 hrs by disc diffusion method; assay type: functional; conditions: for zone of inhibition at 1000 µg/disc: read-out: DIZ
In short: (§1)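 Disc diffusion on 2.4% Mueller-Hinton agar inoculated with the strain. Paper discs 6 mm across were loaded with test compound and placed on the agar. Plates were incubated at 37 °C for 24 h. Read-out was the diameter of the inhibition zone in mm.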

[3] = tested on: Escherichia coli; assay: Antimicrobial activity against Escherichia coli after 24 hrs by microdilution method; assay type: functional
In short: (§2)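 Growth was judged by turbidity, and the MIC was taken as the minimum concentration giving the lowest growth. Amikacin served as reference.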

[4] = tested on: Listeria monocytogenes; assay: Antimicrobial activity against Listeria monocytogenes after 24 hrs by microdilution method; assay type: functional; in short: as §2
[5] = tested on: A549; assay: Cytotoxicity against human A549 cells assessed as cell death at 5 ug after 48 hrs by MTT assay; assay type: functional
In short: (§3)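 A549 cells were grown in DMEM with 2 mmol L-glutamine, 10% FBS, penicillin (50 IU/mL) and streptomycin, at 37 °C and 5% CO2. 1×10^4 cells/well were plated and treated 24 h later with compound diluted in medium for 48 h. Controls were DMSO-matched and untreated wells. MTT 0.4 mg/mL in PBS was added for 4 h in the dark, then DMSO for 4 h. A540 was read and reported as % live cells relative to untreated.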

[6] = tested on: Escherichia coli; assay: Antimicrobial activity against Escherichia coli at 1000 ug/disc after 24 hrs by disc diffusion method; assay type: functional; conditions: read-out: DIZ
[7] = tested on: Bacillus subtilis; assay: Antimicrobial activity against Bacillus subtilis at 1000 ug/disc after 24 hrs by disc diffusion method; assay type: functional; conditions: read-out: DIZ
[8] = tested on: Staphylococcus aureus; assay: Antimicrobial activity against Staphylococcus aureus at 1000 ug/disc after 24 hrs by disc diffusion method; assay type: functional; conditions: for zone of inhibition at 1000 µg/disc: read-out: DIZ
[9] = tested on: Bacillus subtilis; assay: Antimicrobial activity against Bacillus subtilis at 500 ug/disc after 24 hrs by disc diffusion method; assay type: functional; conditions: read-out: DIZ
[10] = tested on: Staphylococcus aureus; assay: Antimicrobial activity against methicillin-resistant Staphylococcus aureus strain 1 TB3G at 500 ug/disc after 24 hrs by disc diffusion method; assay type: functional; conditions: for zone of inhibition at 500 µg/disc: read-out: DIZ; in short: as §1
[11] = tested on: A549; assay: Cytotoxicity against human A549 cells assessed as cell death at 10 ug after 48 hrs by MTT assay; assay type: functional; in short: as §3
[12] = tested on: Staphylococcus aureus; assay: Antimicrobial activity against methicillin-resistant Staphylococcus aureus strain 1 TB3G at 1000 ug/disc after 24 hrs by disc diffusion method; assay type: functional; conditions: for zone of inhibition at 1000 µg/disc: read-out: DIZ; in short: as §1
[13] = tested on: Escherichia coli; assay: Antimicrobial activity against Escherichia coli at 500 ug/disc after 24 hrs by disc diffusion method; assay type: functional; conditions: read-out: DIZ
[14] = tested on: Listeria monocytogenes; assay: Antimicrobial activity against Listeria monocytogenes at 500 ug/disc after 24 hrs by disc diffusion method; assay type: functional; conditions: for zone of inhibition at 500 µg/disc: read-out: DIZ
[15] = tested on: Staphylococcus epidermidis; assay: Antimicrobial activity against Staphylococcus epidermidis at 500 ug/disc after 24 hrs by disc diffusion method; assay type: functional; conditions: read-out: DIZ
[16] = tested on: Staphylococcus epidermidis; assay: Antimicrobial activity against Staphylococcus epidermidis at 1000 ug/disc after 24 hrs by disc diffusion method; assay type: functional; conditions: read-out: DIZ
[17] = tested on: A549; assay: Cytotoxicity against human A549 cells assessed as cell death at 2 ug after 48 hrs by MTT assay; assay type: functional; in short: as §3
[18] = tested on: A549; assay: Cytotoxicity against human A549 cells assessed as cell death at 25 ug after 48 hrs by MTT assay; assay type: functional; in short: as §3
[19] = tested on: Staphylococcus aureus; assay: Antimicrobial activity against methicillin-resistant Staphylococcus aureus strain 4 TB5G after 24 hrs by microdilution method; assay type: functional
In short: (§4)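 Growth was judged by turbidity. The MIC was taken as the lowest concentration giving the lowest growth.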

[20] = tested on: Staphylococcus aureus; assay: Antimicrobial activity against methicillin-resistant Staphylococcus aureus strain 4 TB5G at 500 ug/disc after 24 hrs by disc diffusion method; assay type: functional; conditions: for zone of inhibition at 500 µg/disc: read-out: DIZ; in short: as §1
[21] = tested on: Klebsiella pneumoniae; assay: Antimicrobial activity against Klebsiella pneumoniae after 24 hrs by microdilution method; assay type: functional; in short: as §2
[22] = tested on: Staphylococcus aureus; assay: Antimicrobial activity against methicillin-resistant Staphylococcus aureus strain 2 TB4G after 24 hrs by microdilution method; assay type: functional; in short: as §4
[23] = tested on: Salmonella typhimurium; assay: Antimicrobial activity against Salmonella Typhimurium after 24 hrs by microdilution method; assay type: functional, Salmonella enterica subsp. enterica serovar Typhimurium; conditions: Salmonella enterica; in short: as §2
[24] = tested on: Salmonella typhimurium; assay: Antimicrobial activity against Salmonella Typhimurium at 500 ug/disc after 24 hrs by disc diffusion method; assay type: functional, Salmonella enterica subsp. enterica serovar Typhimurium; conditions: Salmonella enterica, read-out: DIZ
[25] = tested on: Staphylococcus aureus; assay: Antimicrobial activity against methicillin-resistant Staphylococcus aureus strain 2 TB4G at 500 ug/disc after 24 hrs by disc diffusion method; assay type: functional; conditions: for zone of inhibition at 500 µg/disc: read-out: DIZ; in short: as §1
[26] = tested on: Klebsiella pneumoniae; assay: Antimicrobial activity against Klebsiella pneumoniae at 1000 ug/disc after 24 hrs by disc diffusion method; assay type: functional; conditions: read-out: DIZ
[27] = tested on: A549; assay: Cytotoxicity against human A549 cells assessed as cell death at 1 ug after 48 hrs by MTT assay; assay type: functional; in short: as §3
[28] = tested on: Listeria monocytogenes; assay: Antimicrobial activity against Listeria monocytogenes at 1000 ug/disc after 24 hrs by disc diffusion method; assay type: functional; conditions: for zone of inhibition at 1000 µg/disc: read-out: DIZ
[29] = tested on: Salmonella typhimurium; assay: Antimicrobial activity against Salmonella Typhimurium at 1000 ug/disc after 24 hrs by disc diffusion method; assay type: functional, Salmonella enterica subsp. enterica serovar Typhimurium; conditions: Salmonella enterica, read-out: DIZ
[30] = tested on: Staphylococcus aureus; assay: Antimicrobial activity against Staphylococcus aureus after 24 hrs by microdilution method; assay type: functional; in short: as §2
[31] = tested on: Staphylococcus aureus; assay: Antimicrobial activity against methicillin-resistant Staphylococcus aureus strain 1 TB3G after 24 hrs by microdilution method; assay type: functional; in short: as §4
[32] = tested on: Staphylococcus aureus; assay: Antimicrobial activity against Staphylococcus aureus at 500 ug/disc after 24 hrs by disc diffusion method; assay type: functional; conditions: for zone of inhibition at 500 µg/disc: read-out: DIZ; in short: as §1
[33] = tested on: Staphylococcus aureus; assay: Antimicrobial activity against methicillin-resistant Staphylococcus aureus strain 4 TB5G at 1000 ug/disc after 24 hrs by disc diffusion method; assay type: functional; conditions: for zone of inhibition at 1000 µg/disc: read-out: DIZ; in short: as §1
[34] = tested on: Bacillus subtilis; assay: Antimicrobial activity against Bacillus subtilis after 24 hrs by microdilution method; assay type: functional; in short: as §2
[35] = tested on: Staphylococcus epidermidis; assay: Antimicrobial activity against Staphylococcus epidermidis after 24 hrs by microdilution method; assay type: functional; in short: as §2
[36] = tested on: A549; assay: Cytotoxicity against human A549 cells after 48 hrs by MTT assay; assay type: functional, cell-based; conditions: A549, 48 h
In short: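 A549 cells were kept in DMEM with 2 mM L-glutamine, 10% FBS, penicillin 50 IU/mL and streptomycin at 37 °C under 5% CO2. 1×10^4 cells per well were treated 24 h after seeding with compounds diluted in medium for 48 h. MTT (0.4 mg/mL in PBS) was added for 4 h in the dark, formazan was dissolved in DMSO for 4 h and absorbance read at 540 nm. Viability was expressed as % of untreated cells, and IC50 was derived.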

| Compound | zone of inhibition at 500 µg/disc [1] | zone of inhibition at 1000 µg/disc [2] | MIC [3] | MIC [4] | Activity [5] | zone of inhibition at 1000 µg/disc [6] | zone of inhibition at 1000 µg/disc [7] | zone of inhibition at 1000 µg/disc [8] | zone of inhibition at 500 µg/disc [9] | Activity [11] | zone of inhibition at 500 µg/disc [13] | zone of inhibition at 500 µg/disc [15] | zone of inhibition at 1000 µg/disc [16] | Activity [17] | Activity [18] | zone of inhibition at 500 µg/disc [24] | zone of inhibition at 1000 µg/disc [26] | Activity [27] | zone of inhibition at 1000 µg/disc [29] | IC50 [36] | also measured |
| --- | --- | --- | --- | --- | --- | --- | --- | --- | --- | --- | --- | --- | --- | --- | --- | --- | --- | --- | --- | --- | --- |
| CC(C)CC(=O)O[C@@H](c1ccccc1)c1cc(O)c(C(=O)O)c(=O)[nH]1 | 13 mm | 12 mm | 25 µg/mL (≈ 72.4 µM) | > 100 µg/mL | 47.69% | 18 mm | 12 mm | 16 mm | 5 mm | 77.23% | 9 mm | 11 mm | 18 mm | 25.23% | 82.46% | 11 mm | 20 mm | 9.53% | 19 mm | 9 µM | zone of inhibition at 500 µg/disc [10]: 5 mm; zone of inhibition at 1000 µg/disc [12]: 10 mm; zone of inhibition at 500 µg/disc [14]: 10 mm; MIC [19]: > 100 µg/mL; zone of inhibition at 500 µg/disc [20]: 6 mm; MIC [21]: 100 µg/mL (≈ 290 µM); MIC [22]: > 100 µg/mL; MIC [23]: > 100 µg/mL; zone of inhibition at 500 µg/disc [25]: 7 mm; zone of inhibition at 1000 µg/disc [28]: 18 mm; MIC [30]: > 100 µg/mL; MIC [31]: > 100 µg/mL; zone of inhibition at 500 µg/disc [32]: 7 mm; zone of inhibition at 1000 µg/disc [33]: 10 mm; MIC [34]: 50 µg/mL (≈ 145 µM); MIC [35]: 100 µg/mL (≈ 290 µM) |
| CC(C)CC(=O)O[C@H](c1ccccc1)c1cc(O)cc(=O)[nH]1 | 14 mm |  |  |  | 48.82% | 20 mm | 19 mm |  | 10 mm | 50.39% | 13 mm | 8 mm | 17 mm | 18.59% | 75.78% | 12 mm | 24 mm | 3.13% | 20 mm | 10 µM | diameter of the inhibition zone (DIZ) [2]: inactive; diameter of the inhibition zone (DIZ) [8]: inactive; diameter of the inhibition zone (DIZ) [10]: inactive; diameter of the inhibition zone (DIZ) [12]: inactive; diameter of the inhibition zone (DIZ) [14]: inactive; diameter of the inhibition zone (DIZ) [20]: inactive; diameter of the inhibition zone (DIZ) [25]: inactive; diameter of the inhibition zone (DIZ) [28]: inactive; diameter of the inhibition zone (DIZ) [32]: inactive; diameter of the inhibition zone (DIZ) [33]: inactive |
| CC(C)CC(=O)O[C@H](c1ccccc1)c1cc(O)c(C(=O)O)c(=O)[nH]1 | 9 mm | 10 mm | 50 µg/mL (≈ 145 µM) | 100 µg/mL (≈ 290 µM) | 44.92% | 18 mm | 15 mm | 18 mm | 8 mm | 77.84% | 10 mm | 12 mm | 20 mm | 30.76% | 78.76% | 9 mm | 20 mm | 10.46% | 20 mm | 8 µM | zone of inhibition at 500 µg/disc [10]: 7 mm; zone of inhibition at 1000 µg/disc [12]: 13 mm; zone of inhibition at 500 µg/disc [14]: 7 mm; MIC [19]: > 100 µg/mL; zone of inhibition at 500 µg/disc [20]: 5 mm; MIC [21]: > 100 µg/mL; MIC [22]: > 100 µg/mL; MIC [23]: > 100 µg/mL; zone of inhibition at 500 µg/disc [25]: 6 mm; zone of inhibition at 1000 µg/disc [28]: 15 mm; MIC [30]: > 100 µg/mL; MIC [31]: > 100 µg/mL; zone of inhibition at 500 µg/disc [32]: 11 mm; zone of inhibition at 1000 µg/disc [33]: 11 mm; MIC [34]: 100 µg/mL (≈ 290 µM); MIC [35]: 25 µg/mL (≈ 72.4 µM) |
